We go through nine molecules from ChEMBL document CHEMBL4138275, “Taccalonolide Microtubule Stabilizers Generated Using Semisynthesis Define the Effects of Mono Acyloxy Moieties at C-7 or C-15 and Disubstitutions at C-7 and C-25” (J Nat Prod, 2018).

The source made the active and inactive calls. The calls are words filed in the database; no cut-off is given here.

For data set [1], the system named is HeLa. The data set can be described thus: Induction of microtubule stabilization in human HeLa cells assessed as bundling of interphase microtubule at 5 times IC50 after 18 hrs by indirect immunofluorescence assay. The class given is cell-based. An outline of the steps: (§1)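 HeLa cells treated for 18 h at 5-fold each compound's own antiproliferative IC50, with EtOH as vehicle control. Mitotic and interphase microtubules stained by indirect immunofluorescence with a β-tubulin antibody and viewed by fluorescence microscopy.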

Data set [2] relates to HeLa. In words: Induction of microtubule stabilization in human HeLa cells assessed as formation of multiple aberrant mitotic spindle at 5 times IC50 after 18 hrs by indirect immunofluorescence assay. The class given is cell-based. An outline of the steps: as §1
Data set [3] in a line: Toxicity in ip dosed athymic nude mouse harboring tumor. The settings on record: in vivo. The class given is organism-based. An outline of the steps:
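Dose tolerance was assessed in tumor-bearing mice carrying drug-sensitive or drug-resistant xenografts, with compound given by ip injection. A cumulative maximal tolerated dose was determined.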

Data set [4] relates to HeLa. The data set can be described thus: Antiproliferative activity against human HeLa cells after 48 hrs by sulforhodamine B assay. Type of data set: functional, cell-based. An outline of the steps:
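HeLa cells (STR-validated) grown in BME with 10% FBS and gentamycin, seeded 2500/well, left to adhere overnight, then exposed to compounds for 48 h. Cell density read by sulforhodamine B staining. IC50 is the concentration giving 50% inhibition of cell density versus vehicle, fitted by nonlinear regression. Mean of 3 or 4 experiments, each in triplicate, ±SD.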

The species entered for data set [5] is Sus scrofa. In words: Induction of porcine brain tubulin polymerization at 5 to 20 uM by turbidimetric method. In a few lines:
(§2)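 Compound or vehicle (1% EtOH) added; samples prepared on ice, then warmed to 37 °C to start polymerization. Rate and extent followed turbidimetrically at 340 nm.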

The test system of data set [6] is NCI/ADR-RES. In words: Antitumor activity against human NCI/ADR-RES cells xenografted in athymic nude mouse administered via ip. The class given is functional, cell-based. (In xenograft studies the graft and the host belong to different species.)
The species entered for data set [7] is Sus scrofa. In words: Induction of porcine brain tubulin polymerization at 5 uM by turbidimetric method. In a few lines: as §2
The test system of data set [8] is NCI/ADR-RES. The data set can be described thus: Antitumor activity against human NCI/ADR-RES cells xenografted in athymic nude mouse assessed as reduction in tumor growth at 20 ug administered intratumorally on day 0, 3, 6, 10 and 14 measured on day 12 to 14 post dose. The class given is functional, cell-based. An outline of the steps:
(§3)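 NCI/ADR-RES tumor fragments implanted s.c. in the flanks of female athymic nude mice. Randomized at a mean tumor volume of 250 mm3 (range 100−465). Dosing was 20 μg in 200 μL of 10% EtOH/PBS by intratumoral injection on days 0, 3, 6, 10 and 14; vehicle and paclitaxel groups ran alongside. Caliper volume = L×W×H. Mice were euthanized at 1500 mm3. Two-way ANOVA with Tukey post hoc.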

Data set [9] relates to NCI/ADR-RES. In words: Antitumor activity against human NCI/ADR-RES cells xenografted in athymic nude mouse assessed as delay in tumor growth at 20 ug administered intratumorally on day 0, 3, 6, 10 and 14 measured up to 54 days starting from 5 days post last dose. The class given is functional, cell-based. In a few lines:
(§4)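 NCI/ADR-RES tumor fragments implanted s.c. in flanks of female athymic nude mice. At about 250 mm3 (100−465 mm3), mice were grouped (n = 7−9). Tumors were injected directly with 200 μL on days 0, 3, 6, 10 and 14: 20 μg in 10% EtOH/PBS, paclitaxel 40 μg in 1% Cremophor/EtOH in PBS, or vehicle. Volume = length × width × height by calipers.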

In data set [10] the test system is NCI/ADR-RES. In words: Antitumor activity against human NCI/ADR-RES cells xenografted in athymic nude mouse assessed as reduction in tumor growth at 20 ug administered intratumorally on day 0, 3, 6, 10 and 14 measured on day 10 post dose. Type of data set: functional, cell-based. An outline of the steps:
as §4

For data set [11], the system named is Mus musculus. In words: Toxicity in athymic nude mouse xenografted with human NCI/ADR-RES cells assessed as weight loss at 20 ug administered intratumorally on day 0, 3, 6, 10 and 14 measured on day 10. The class given is organism-based. As to conditions: in vivo, other. In a few lines:
as §3

Data set [12] concerns NCI/ADR-RES. The data set can be described thus: Antitumor activity against human NCI/ADR-RES cells xenografted in athymic nude mouse assessed as tumor volume at 20 ug administered intratumorally on day 0, 3, 6, 10 and 14 measured up to 45 days starting from 5 days post last dose. The class given is functional. In a few lines: as §4
For data set [13], the system named is NCI/ADR-RES. The data set can be described thus: Antitumor activity against human NCI/ADR-RES cells xenografted in athymic nude mouse assessed as reduction in tumor growth at 20 ug administered intratumorally on day day 0, 3, 6, 10 and 14 measured on day 0 post dose. The class given is functional, cell-based. In a few lines: as §3
Data set [14] deals with NCI/ADR-RES. In words: Antitumor activity against human NCI/ADR-RES cells xenografted in athymic nude mouse assessed as time required to show half of the tumors to reach tumor volume <1500 mm3 at 20 ug administered intratumorally on day 0, 3, 6, 10 and 14 measured after 5 days. Type of data set: functional. An outline of the steps: as §3
Data set [15] relates to NCI/ADR-RES. In words: Antitumor activity against human NCI/ADR-RES cells xenografted in athymic nude mouse assessed as reduction in tumor growth at 20 ug administered intratumorally on day 0, 3, 6, 10 and 14 measured on day 12. The class given is functional, cell-based. An outline of the steps:
as §3

For data set [16], the system named is Mus musculus. The data set can be described thus: Toxicity in athymic nude mouse xenografted with human NCI/ADR-RES cells assessed as adverse effect at 20 ug administered intratumorally on day 0, 3, 6, 10 and 14 measured on day 12. The class given is organism-based. The settings on record: in vivo, other. In a few lines:
as §3

In data set [17] the test system is NCI/ADR-RES. The data set can be described thus: Antitumor activity against human NCI/ADR-RES cells xenografted in athymic nude mouse assessed as reduction in tumor growth at 40 ug administered intratumorally on day 0, 3, 6, 10 and 14 measured up to 14 days during compound dosing. The class given is functional, cell-based. In a few lines:
as §4

In data set [18] the test system is NCI/ADR-RES. In words: Antitumor activity against human NCI/ADR-RES cells xenografted in athymic nude mouse assessed as reduction in tumor growth at 40 ug administered intratumorally on day day 0, 3, 6, 10 and 14 measured on day 0 post dose. The class given is functional, cell-based. An outline of the steps: as §4
The test system of data set [19] is NCI/ADR-RES. The data set can be described thus: Antitumor activity against human NCI/ADR-RES cells xenografted in athymic nude mouse assessed as reduction in tumor growth at 40 ug administered intratumorally on day 0, 3, 6, 10 and 14 measured on day 12 to 14 post dose. Type of data set: functional, cell-based. In a few lines:
as §4

One may read the IC50 as the concentration that inhibits the measured activity by half. High values mean lower potency, low ones higher potency. Consider `CC(=O)O[C@H]1[C@H]2[C@H]([C@@H]3[C@@H](OC(=O)C(C)(C)C)[C@@H]4[C@H]([C@H](C)[C@H]5O[C@]56OC(=O)[C@@](C)(O)[C@]46C)[C@@]3(C)[C@H]1OC(C)=O)[C@@H](O)C(=O)[C@H]1C[C@@H]3O[C@@H]3[C@H](OC(C)=O)[C@]21C`, for which the result in data set [1] and in [2] was Active. The MTD in data set [3] is under 10 mg/kg. For the same molecule, in [4], the midpoint of inhibition, the IC50, lay at 4.2 nM.

With `CC(=O)O[C@H]1[C@H]2[C@H]([C@@H]3[C@@H](O)[C@@H]4[C@H]([C@H](C)[C@H]5O[C@]56OC(=O)[C@@](C)(O)[C@]46C)[C@@]3(C)[C@H]1OC(C)=O)[C@@H](O)C(=O)[C@H]1C[C@@H]3O[C@@H]3[C@H](OC(C)=O)[C@]21C`, the outcome in [5] was Active. For the same molecule, the IC50 in data set [4] came out at 4.2 nM. Also, the outcome in data set [6] was inactive.

As for `CC(=O)O[C@H]1[C@H]2[C@H]([C@@H]3[C@@H](OC(=O)C4CC4)[C@@H]4[C@H]([C@H](C)[C@H]5O[C@]56OC(=O)[C@@](C)(O)[C@]46C)[C@@]3(C)[C@H]1OC(C)=O)[C@@H](O)C(=O)[C@H]1C[C@@H]3O[C@@H]3[C@H](OC(C)=O)[C@]21C`, the result in data set [7], in data set [1] and in data set [2] was Active. In data set [3], this molecule returned an MTD of under 10 mg/kg. The same molecule returned an IC50 in data set [4] of 27.5 nM.

In the case of `CC(=O)O[C@@H]1[C@H]2[C@H]3[C@H]([C@H](OC(C)=O)[C@H](OC(C)=O)[C@]2(C)[C@H]2[C@H](C)[C@H]4O[C@]45OC(=O)[C@@](C)(O)[C@]5(C)[C@H]12)[C@]1(C)[C@H](C[C@@H]2O[C@@H]2[C@@H]1OC(C)=O)C(=O)[C@@H]3O`, the concentration for half-maximal inhibition (IC50) in data set [4] stood at 23 nM. Moreover, the result in [6] was Active.

Regarding `CC(=O)O[C@H]1[C@H]2[C@H]([C@@H]3[C@@H](OC(=O)CC(C)C)[C@@H]4[C@H]([C@H](C)[C@H]5O[C@]56OC(=O)[C@@](C)(O)[C@]46C)[C@@]3(C)[C@H]1OC(C)=O)[C@@H](O)C(=O)[C@H]1C[C@@H]3O[C@@H]3[C@H](OC(C)=O)[C@]21C`, the result in data set [7], in data set [8], in data set [1], in [9], in data set [2] and in data set [10] was Active. For the same molecule, the result in [13] was Active. Further, the MTD in data set [3] is under 10 mg/kg. The same molecule gave an IC50 in [4] of 2.7 nM. The outcome in data set [6] was inactive. Further, the Activity entry is “Non-Toxic” in data set [11] and under 1500 mm3 in data set [12].

For the molecule `CC(=O)O[C@H]1[C@H]2[C@H]([C@@H]3[C@@H](OC(=O)C(C)C)[C@@H]4[C@H]([C@H](C)[C@H]5O[C@]56OC(=O)[C@@](C)(O)[C@]46C)[C@@]3(C)[C@H]1OC(C)=O)[C@@H](O)C(=O)[C@H]1C[C@@H]3O[C@@H]3[C@H](OC(C)=O)[C@]21C`, the result in [7], in data set [1] and in data set [2] was Active. In data set [3], this molecule had an MTD of under 10 mg/kg. Besides, the IC50 in data set [4] amounted to 10.6 nM.

Take `CC(=O)O[C@H]1[C@H]2[C@H]([C@@H]3[C@@H](O)[C@@H]4[C@H]([C@H](C)[C@H]5O[C@]56OC(=O)[C@@](C)(O)[C@]46C)[C@@]3(C)[C@H]1OC(C)=O)[C@@H](OC(=O)C(C)(C)C)C(=O)[C@H]1C[C@@H]3O[C@@H]3[C@H](OC(C)=O)[C@]21C`: the outcome in data set [7], in data set [1] and in data set [2] was Active. In addition, the IC50 in data set [4] was determined as 9 nM.

On to `CC(=O)O[C@H]1[C@H]2[C@H]([C@@H]3[C@@H](O)[C@@H]4[C@H]([C@H](C)[C@H]5O[C@]56OC(=O)[C@@](C)(O)[C@]46C)[C@@]3(C)[C@H]1OC(C)=O)[C@@H](OC(=O)CC(C)C)C(=O)[C@H]1C[C@@H]3O[C@@H]3[C@H](OC(C)=O)[C@]21C`, for which the Time in data set [14] amounted to 38 days. The outcome in [7], in data set [8], in data set [1], in data set [2], in data set [15] and in [13] was Active. Further, the MTD in [3] is under 10 mg/kg. Also, in data set [4], the IC50 worked out at 2.4 nM. For the same molecule, in data set [6], the result was inactive. The Activity result in data set [16] was “Non-Toxic”.

Take `CC(=O)O[C@H]1C(=O)[C@@]2(C)[C@H]([C@H](OC(=O)c3ccccc3)[C@]3(O)C[C@H](OC(=O)[C@H](O)[C@@H](NC(=O)c4ccccc4)c4ccccc4)C(C)=C1C3(C)C)[C@]1(OC(C)=O)CO[C@@H]1C[C@@H]2O`: the result in data set [17] and in data set [18] was inactive. Moreover, the result in data set [19] was Active.
